Bioassay records deposited in PubChem by several laboratories.
An excerpt weighted towards active compounds, which were near 9.3% of everything screened.
hDAT+cocaine – changed hDAT dopamine uptake under cocaine IC80, either direction, primary screen, cocaine antagonist project, cell-based, LLC-PK1 hDAT, [14C]-dopamine uptake, MLSMR; LLC-PK1 hDAT cells, [14C]-dopamine uptake with cocaine IC80; actives deviate in either direction; B-score at 10 µM; Sodium-dependent dopamine transporter (Homo sapiens), Q01959; 110,000 tested, 1.3% active;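 active means Z score or B-score, a plate-position-corrected score, falls beyond the plate's 99.7% confidence bounds, in either direction; inactive means both scores lie inside the 99.7% bounds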;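 further: scored against the spread of the other compound wells on the same plate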
D1 mod – D1 CRE-luciferase signal change, two-sided – cell-based, HEK293 D1, dopamine EC30, D1 allosteric modulator project, primary screen. 58,000 tested, 5.9% active. dopamine EC30 potentiation; actives deviate in either direction. B-score at 10 µM;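 active means luminescence count or its row- and column-corrected plate score outside the 99.7% band of the plate's sample wells, on either side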
Target sequence (P21728 whole entry, looked up): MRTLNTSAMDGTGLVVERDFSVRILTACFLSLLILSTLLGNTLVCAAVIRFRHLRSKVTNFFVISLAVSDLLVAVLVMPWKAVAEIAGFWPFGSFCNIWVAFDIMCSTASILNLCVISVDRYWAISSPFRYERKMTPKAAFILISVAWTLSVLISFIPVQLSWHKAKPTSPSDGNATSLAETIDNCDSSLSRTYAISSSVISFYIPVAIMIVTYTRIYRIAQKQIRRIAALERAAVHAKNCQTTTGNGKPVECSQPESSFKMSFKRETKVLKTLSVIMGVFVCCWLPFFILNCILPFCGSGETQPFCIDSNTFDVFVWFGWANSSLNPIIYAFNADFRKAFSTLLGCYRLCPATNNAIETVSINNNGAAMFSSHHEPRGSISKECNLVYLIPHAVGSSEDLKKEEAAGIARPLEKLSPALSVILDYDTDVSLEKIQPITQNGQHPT
Ecoli tolC – growth inhibitors of E. coli tolC mutant, primary screen, strain BW25113 ΔtolC::kan, 384-well; 65,000 tested, 2.2% active; OD615; growth inhibition, % at 10 µM (by protocol);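 active means growth inhibition at or above a cutoff equal to the mean over every tested compound plus 3 SD, cut at about 60% in these data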;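 further: growth measured after 20 h incubation at 37 °C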
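test system = E. coli BW25113 ΔtolC::kan bacteria | medium = LB with kanamycin 50 µg/mL | signal = OD at 615 nm | schedule = 37 °C, 20 h exposure | evaluation = % inhibition of E. coli growth | compound dosing = one dose of 10 µM final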
PostGolgi ctrl – growth inhibition of yeast control strain, primary screen, counter-screen for post-Golgi transport modulator project; 98,000 tested, 5% active; AID 738, 2007; efflux-deficient yeast background strain, growth absorbance A615, 16 h; inhibition, % at 10 µM
E coli WT exp – growth inhibitors of wild-type E. coli, primary screen, strain BW25113, expanded library, OD600 | OD600 absorbance | growth inhibition, % at 100 µM | 98,000 tested, 0.15% active | AID 710, 2007;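 active means growth inhibition above about 50% at one test dose, limit read from the data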;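 further: growth measured after 20 h incubation at 37 °C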
PostGolgi yeast – phenotypic screen on post-Golgi transport, primary screen. post-Golgi transport phenotypic cell assay. inhibition, % at 10 µM. 98,000 tested, 0.9% active;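 further: yeast cells grown in 1536-well plates; yeast grown about 18 h at 30C before absorbance read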
Numbers without * were called inactive. Unless noted, no stated cut-off is given here; in the data, active means inhibition above about 30%; inactive means the rest.

What do the screens show for `CCOC(=O)C1CCN(C(c2cccc(F)c2)c2sc3nc(C)nn3c2O)CC1` (stereo not drawn)?
hDAT+cocaine: -0.0172; D1 mod: -0.127; Ecoli tolC: -5.5; PostGolgi ctrl: 37.1*; E coli WT exp: 6.0; PostGolgi yeast: 4.9

Results for O=S(=O)(Nc1nnc(-c2ccccc2)s1)c1ccc(Cl)cc1 ?
hDAT+cocaine: -3*; D1 mod: -0.477; Ecoli tolC: 87.4*; PostGolgi ctrl: 10.4; E coli WT exp: 5.0; PostGolgi yeast: 19.3

Results for CCOc1ccc(NC(=O)CC2C(=O)N(C)C(=S)N2Cc2ccc3c(c2)OCO3)cc1 (stereo not drawn) ?
hDAT+cocaine: 1.24

Results for CCCCSc1nnc(-c2ccccc2N)c(=O)[nH]1 ?
hDAT+cocaine: 0.414; D1 mod: -1.02; Ecoli tolC: 16.6; PostGolgi ctrl: 14.3; E coli WT exp: 0.0; PostGolgi yeast: 1.3

What do the screens show for `C=C(C)C1CC=C(CN2CCC(C(=O)OCC)CC2)CC1` (stereo not drawn)?
hDAT+cocaine: 0.112; D1 mod: -1.04; Ecoli tolC: -7.1; PostGolgi ctrl: 14.7; E coli WT exp: 4.0; PostGolgi yeast: 78.3*

How did Cc1cc(C)n(CCOc2ccc(Cl)cc2Cl)n1 do in these assays?
hDAT+cocaine: -0.0232; D1 mod: 0.456; Ecoli tolC: 25.5; PostGolgi ctrl: 35.0*; E coli WT exp: -1.0; PostGolgi yeast: 10.5

Results for C=C1CC2C(=O)N(Cc3cc(OC)ccc3OC)C(C(=O)OCC)(C(=O)OCC)C1N2C(=O)OC(C)(C)C (stereo not drawn) ?
hDAT+cocaine: 0.356

What do the screens show for `CCOC(=O)c1cccc(NC(=O)CCc2nc(-c3ccc(C)cc3)no2)c1`?
hDAT+cocaine: 0.155; D1 mod: -0.085; Ecoli tolC: 4.4; PostGolgi ctrl: -4.7; E coli WT exp: -9.0; PostGolgi yeast: -7.8

Results for Cc1oc(-c2ccc3c(c2)OCCO3)cc1C(=O)O ?
hDAT+cocaine: 0.631; D1 mod: -6.22*; Ecoli tolC: 5.7

How did COc1ccc(Cn2c3nc4ccccc4nc3c3c(=O)n(Cc4ccco4)c(C)nc32)cc1 do in these assays?
D1 mod: 2.91; Ecoli tolC: 18.2

Results for CCC(C)NCCOCCOc1ccc(C)cc1Br (stereo not drawn) ?
hDAT+cocaine: -0.17; PostGolgi ctrl: 36.5*; E coli WT exp: 9.0; PostGolgi yeast: -3.8

Results for Nc1c2c(nc3ccn(-c4ccccc4)c(=O)c13)CCCCC2 ?
hDAT+cocaine: -1.11; D1 mod: -4.71*; Ecoli tolC: 10.1; PostGolgi ctrl: 4.0; E coli WT exp: 1.0; PostGolgi yeast: 6.4

Results for CCOC(=O)c1ccc(Nc2ncnc3nc[nH]c23)cc1 ?
hDAT+cocaine: -0.0904; D1 mod: -5.87*; Ecoli tolC: 15.2; PostGolgi ctrl: 1.4; E coli WT exp: -2.0; PostGolgi yeast: 6.8

What do the screens show for `CC(=O)NS(=O)(=O)c1cccnc1Nc1ccc(Cl)cc1`?
hDAT+cocaine: 0.0775; PostGolgi ctrl: -3.4; E coli WT exp: -3.0; PostGolgi yeast: 3.2

How did COc1ccc(S(=O)(=O)n2nc(-c3ccc(Cl)cc3)cc2N)cc1OC do in these assays?
hDAT+cocaine: -1.19; PostGolgi ctrl: 30.9*; E coli WT exp: -6.0; PostGolgi yeast: -1.0

How did COc1ccc(C2C(C#N)=C3NC(=O)c4c(sc5c4CCCCC5)N3C3=C2C(=O)CC(C)(C)C3)cc1 (stereo not drawn) do in these assays?
hDAT+cocaine: 2.33*; PostGolgi ctrl: 35.8*; E coli WT exp: -5.0; PostGolgi yeast: 7.3

How did O=C(CN1C(=O)C2C3C=CC(C3)C2C1=O)N1CCc2ccccc2C1 (stereo not drawn) do in these assays?
hDAT+cocaine: 0.224; D1 mod: 0.574; Ecoli tolC: -18.6; PostGolgi ctrl: -7.0; E coli WT exp: 7.0; PostGolgi yeast: 7.4

Results for Cc1ccccc1Cn1nnc(C(=O)Nc2cccc(C)c2C)c1N ?
D1 mod: 0.282; Ecoli tolC: 26.8; PostGolgi ctrl: 25.7; E coli WT exp: -2.0; PostGolgi yeast: 1.1

What do the screens show for `CCOC(=O)C1CCN(Cc2ccc(F)cc2)CC1`?
hDAT+cocaine: 0.256; D1 mod: -0.612; Ecoli tolC: -5.7

What do the screens show for `Cc1ccnc(NS(=O)(=O)c2ccc(NC(=O)C34CC5CC(C)(CC(C)(C5)C3)C4)cc2)n1`?
hDAT+cocaine: 2.77*; PostGolgi ctrl: -6.2; E coli WT exp: -9.0; PostGolgi yeast: 0.0

What do the screens show for `BrC(=C\c1ccccc1)/C=N/N1CCN(c2ccccn2)CC1`?
hDAT+cocaine: 0.36; PostGolgi ctrl: 37.7*; E coli WT exp: -3.0; PostGolgi yeast: -4.3

Results for O=c1[nH]c2ccsc2c(=O)n1-c1ccc(F)cc1 ?
hDAT+cocaine: 0.0461; D1 mod: 0.199; Ecoli tolC: -5.1; PostGolgi ctrl: -0.1; E coli WT exp: 6.0; PostGolgi yeast: 8.1

What do the screens show for `COc1ccc(C(=O)NCc2ccccc2OC)cc1`?
hDAT+cocaine: -0.129; D1 mod: 0.528; Ecoli tolC: 14.0; PostGolgi ctrl: 6.6; E coli WT exp: -7.0; PostGolgi yeast: 12.9

Results for O=c1cc(-c2cccc3ccccc23)[nH][nH]1 ?
hDAT+cocaine: 2.36*; Ecoli tolC: 17.3; PostGolgi ctrl: 0.9; E coli WT exp: 3.0; PostGolgi yeast: -4.5

What do the screens show for `Cc1cccc(OCC(=O)O/N=C(\N)Cc2ccc(Cl)cc2)c1`?
hDAT+cocaine: -0.0373; PostGolgi ctrl: -1.8; E coli WT exp: 3.0; PostGolgi yeast: 30.2*

How did COc1cccc(CSc2nc3ccccc3cc2C=O)c1 do in these assays?
hDAT+cocaine: 0.0313; PostGolgi ctrl: 51.3*; E coli WT exp: -9.0; PostGolgi yeast: 32.5*

Results for COc1cc(C2NC(=O)NC(C)=C2C(=O)OC2CCCCC2)cc(Br)c1O (stereo not drawn) ?
hDAT+cocaine: 1.77; D1 mod: -4*; Ecoli tolC: 55.7

How did COc1ccc(C2CCCN2C(=O)Nc2ccccc2)cc1OC (stereo not drawn) do in these assays?
hDAT+cocaine: 0.6; PostGolgi ctrl: 18.6; E coli WT exp: 4.0; PostGolgi yeast: 0.5

What do the screens show for `Cc1cc(NC(=O)CCC(=O)N(CC(=O)NCC2CCCO2)c2ccc3c(c2)OCCO3)no1` (stereo not drawn)?
hDAT+cocaine: -0.32

How did COc1ccccc1Oc1nc(-c2ccccc2)cc(C)c1S(C)(=O)=O do in these assays?
hDAT+cocaine: -0.431; PostGolgi ctrl: 21.1; E coli WT exp: -11.0; PostGolgi yeast: -1.1
